Activity calls are given as the source filed them. No cut-off for these calls is given here.
Key:
Candida parapsilosis [1] = assay: Decrease in CGD gene ortholog accession number orf19.530 expression in Candida parapsilosis CLIB214 at 50 uM after 2 hrs by microarray based transcriptional profiling relative to control; type: functional
Summary of the method: (§1)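 Cells in YPD at 30°C treated with 50 μM farnesol at 4 h, with a methanol control. RNA harvested 2 h later and kept only if 28S/18S ratio was 1.6–2.2 with no degradation. 25 μg total RNA oligo-dT primed and labeled with Cy3/Cy5-dCTP. Labeled cDNA hybridized about 16 h at 42°C to duplicate-spotted 68-mer oligo arrays. Six individual comparisons analyzed statistically.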

Candida parapsilosis [2] = assay: Effect on membrane lipid localization in ERG9 gene expression in Candida parapsilosis CLIB214 assessed as uniform staining at 50 uM after 1 hr by filipin staining; type: functional
Summary of the method: (§2)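 Cultures grown overnight in YPD at 30°C, diluted to A600 0.2, and given farnesol to 50 μM final (methanol for controls) after 4 h of growth. Cells collected 1 h later, PBS-washed, and stained 10 min at room temperature with 100 μg ml−1 filipin in water. Scored by fluorescence microscopy (excitation 360–370 nm, emission 420–460 nm) as bud-tip versus uniform sterol staining.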

Candida parapsilosis [3] = assay: Antifungal activity against Candida parapsilosis CLIB214 assessed as growth inhibition in presence of 10% fetal calf serum at 30 degC; type: functional, organism-based
Summary of the method: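 YPD cultures started at A600 0.2, supplemented with 10% (vol/vol) fetal calf serum, and grown at 30°C or 37°C. Farnesol added with the serum. Growth monitored by A600 or cell counting.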

Candida parapsilosis [4] = assay: Reduction in ERG1 gene expression in Candida parapsilosis CLIB214 by RT-PCR; type: functional, organism-based
Summary of the method: (§3)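 Cultures in YPD at 30°C, diluted to A600 0.2; 50 μM farnesol (final) or methanol added at 4 h, RNA harvested 2 h later. RT-PCR: 95°C hot start 1 min 30 s, then 26 cycles (95°C 40 s, 55°C 2 min, 72°C 3 min), final 72°C 5 min; each gene signal normalized to ACT1.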

Candida parapsilosis [5] = assay: Increase in POT1 gene expression in Candida parapsilosis CLIB214 at 50 uM after 2 hrs by microarray based transcriptional profiling relative to control; type: functional
Summary of the method: (§4)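 Strain grown overnight in YPD at 30°C, diluted to A600 0.2 in YPD at 30°C; farnesol (40 mM methanol stock) added at 4 h (A600 0.8), final 50 μM; methanol-only control. Cells collected 2 h later for RNA. Labelled cDNA from 25 μg total RNA (Cy3/Cy5-dCTP) hybridized to 68-mer oligo arrays at 42°C ~16 h; six individual comparisons analysed statistically.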

Candida parapsilosis [6] = assay: Increase in CGD gene ortholog accession number orf19.3501 expression in Candida parapsilosis CLIB214 at 50 uM after 2 hrs by microarray based transcriptional profiling relative to control; type: functional
Summary of the method: (§5)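 Strain CLIB214 grown overnight in YPD at 30°C, diluted to A600 0.2 in fresh YPD at 30°C. After 4 h (A600 0.8), farnesol (40 mM methanol stock) added to 50 μM final, or an equal methanol volume as control; cells harvested 2 h later. RNA was accepted only with a 28S/18S ratio of 1.6–2.2. Cy3/Cy5-dCTP-labelled cDNA was made from 25 μg total RNA. Hybridisation was to duplicate-spotted 68-mer oligo arrays (3,849 genes) at 42°C for about 16 h. Six individual comparisons.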

Candida parapsilosis [7] = assay: Decrease in CGD gene ortholog accession number orf19.4372 expression in Candida parapsilosis CLIB214 at 50 uM after 2 hrs by microarray based transcriptional profiling relative to control; type: functional; summary of the method: as §1
Candida parapsilosis [8] = assay: Increase in CGD gene ortholog accession number orf19.854 expression in Candida parapsilosis CLIB214 at 50 uM after 2 hrs by microarray based transcriptional profiling relative to control; type: functional; summary of the method: as §4
Candida parapsilosis [9] = assay: Increase in TEF1 gene expression in Candida parapsilosis CLIB214 at 50 uM after 2 hrs by microarray based transcriptional profiling relative to control; type: functional; summary of the method: as §4
Candida parapsilosis [10] = assay: Increase in CGD gene ortholog accession number orf19.7235 expression in Candida parapsilosis CLIB214 at 50 uM after 2 hrs by microarray based transcriptional profiling relative to control; type: functional; summary of the method: as §5
Candida parapsilosis [11] = assay: Decrease in CGD gene ortholog accession number orf19.6744 expression in Candida parapsilosis CLIB214 at 50 uM after 2 hrs by microarray based transcriptional profiling relative to control; type: functional; summary of the method: as §5
Candida parapsilosis [12] = assay: Effect on membrane lipid localization in ERG9 gene expression in Candida parapsilosis CLIB214 assessed as growing bud tip staining at 50 uM after 1 hr by filipin staining; type: functional; summary of the method: as §2
Candida parapsilosis [13] = assay: Decrease in PIKA gene expression in Candida parapsilosis CLIB214 at 50 uM after 2 hrs by microarray based transcriptional profiling relative to control; type: functional; summary of the method: as §5
Candida parapsilosis [14] = assay: Increase in PDB1 gene expression in Candida parapsilosis CLIB214 at 50 uM after 2 hrs by microarray based transcriptional profiling relative to control; type: functional; summary of the method: as §4
Candida parapsilosis [15] = assay: Antifungal activity against Candida parapsilosis CLIB214 assessed as growth inhibition at 50 uM added after 8 hrs of bacterial growth measured after 4 hrs; type: functional; details: Lodderomyces parapsilosis
Summary of the method: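 Overnight YPD culture at 30°C diluted to A600 0.2 in YPD. Farnesol added to 50 μM final at 2, 4, 6 or 8 h of growth (A600 about 0.8 at 4 h, 2.3 at 6 h, 6 at 8 h). Growth compared with methanol controls by A600 or cell counts.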

Candida parapsilosis [16] = assay: Increase in ERG7 gene expression in Candida parapsilosis CLIB214 at 50 uM after 2 hrs by microarray based transcriptional profiling relative to control; type: functional; summary of the method: as §4
Candida parapsilosis [17] = assay: Increase in CGD gene ortholog accession number orf19.1457 expression in Candida parapsilosis CLIB214 at 50 uM after 2 hrs by microarray based transcriptional profiling relative to control; type: functional; summary of the method: as §5
Candida parapsilosis [18] = assay: Decrease in SOL1 gene expression in Candida parapsilosis CLIB214 at 50 uM after 2 hrs by microarray based transcriptional profiling relative to control; type: functional; summary of the method: as §5
Candida parapsilosis [19] = assay: Increase in GLN1 gene expression in Candida parapsilosis CLIB214 by RT-PCR; type: functional, organism-based; summary of the method: as §3
Candida parapsilosis [20] = assay: Increase in REG1 gene expression in Candida parapsilosis CLIB214 at 50 uM after 2 hrs by microarray based transcriptional profiling relative to control; type: functional; summary of the method: as §4
Candida parapsilosis [21] = assay: Decrease in CGD gene ortholog accession number orf19.409 expression in Candida parapsilosis CLIB214 at 50 uM after 2 hrs by microarray based transcriptional profiling relative to control; type: functional; summary of the method: as §1
Candida parapsilosis [22] = assay: Decrease in CGD gene ortholog accession number orf19.4253 expression in Candida parapsilosis CLIB214 at 50 uM after 2 hrs by microarray based transcriptional profiling relative to control; type: functional; summary of the method: as §1
Candida parapsilosis [23] = assay: Decrease in CGD gene ortholog accession number orf19.1728 expression in Candida parapsilosis CLIB214 at 50 uM after 2 hrs by microarray based transcriptional profiling relative to control; type: functional; summary of the method: as §1
Candida parapsilosis [24] = assay: Decrease in CGD gene ortholog accession number orf19.3603 expression in Candida parapsilosis CLIB214 at 50 uM after 2 hrs by microarray based transcriptional profiling relative to control; type: functional; summary of the method: as §1

CC(C)=CCC/C(C)=C/CC/C(C)=C/CO [FARNESOL]
fold change (FC) (Candida parapsilosis [1]): 1.89
Activity (Candida parapsilosis [2]): 82%
Activity (Candida parapsilosis [3]): inactive
Activity (Candida parapsilosis [4]): Active
fold change (FC) (Candida parapsilosis [5]): 1.71
fold change (FC) (Candida parapsilosis [6]): 1.63
fold change (FC) (Candida parapsilosis [7]): 1.67
fold change (FC) (Candida parapsilosis [8]): 1.69
fold change (FC) (Candida parapsilosis [9]): 1.61
fold change (FC) (Candida parapsilosis [10]): 1.56
fold change (FC) (Candida parapsilosis [11]): 1.66
Activity (Candida parapsilosis [12]): 18%
fold change (FC) (Candida parapsilosis [13]): 1.65
fold change (FC) (Candida parapsilosis [14]): 1.7
inhibition at 50 µM (Candida parapsilosis [15]): 16%
fold change (FC) (Candida parapsilosis [16]): 1.68
fold change (FC) (Candida parapsilosis [17]): 1.55
fold change (FC) (Candida parapsilosis [18]): 1.54
Activity (Candida parapsilosis [19]): Active
fold change (FC) (Candida parapsilosis [20]): 1.56
fold change (FC) (Candida parapsilosis [21]): 2.21
fold change (FC) (Candida parapsilosis [22]): 1.63
fold change (FC) (Candida parapsilosis [23]): 1.59
fold change (FC) (Candida parapsilosis [24]): 1.92
